In ChEMBL document CHEMBL1287779, “Indium(III) chloride catalyzed three-component coupling reaction: a novel synthesis of 2-substituted aryl(indolyl)kojic acid derivatives as potent antifungal and antibacterial agents” (2010):
In brackets after ≈: the same amount, converted by molar mass.

How the values were obtained:
Format in all cases: functional
Aspergillus niger [1] = test: Antifungal activity against Aspergillus niger MTCC 282 assessed as zone of inhibition at 100 ug by agar well diffusion method; conditions: read-out: IZ
Method in brief: (§1)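 Agar well diffusion on potato dextrose agar. Plates were spread with 0.5 mL of a week-old culture of the test organism, and 6 mm wells were cut with a cork borer. Compounds were dissolved in DMSO at different concentrations and added to the wells, with controls included. Plates were held at 27 °C for 48 h, and inhibition zone diameters were read in mm. Three to four replicates per treatment.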

Pseudomonas aeruginosa = test: Antibacterial activity against Pseudomonas aeruginosa MTCC 741 by broth dilution method
Method in brief: (§2)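 MIC determined by broth dilution following NCCL standards. Penicillin and streptomycin were tested in parallel under identical conditions.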

Escherichia coli = test: Antibacterial activity against Escherichia coli MTCC 443 by broth dilution method; method in brief: as §2
Diutina rugosa [2] = test: Antifungal activity against Candida rugosa NCIM 3462 assessed as zone of inhibition at 150 ug by agar well diffusion method; conditions: read-out: IZ; method in brief: as §1
Rhizopus arrhizus [3] = test: Antifungal activity against Rhizopus oryzae MTCC 262 assessed as zone of inhibition at 100 ug by agar well diffusion method; conditions: read-out: IZ; method in brief: as §1
Candida albicans [4] = test: Antifungal activity against Candida albicans MTCC 227 assessed as zone of inhibition at 100 ug by agar well diffusion method; conditions: read-out: IZ; method in brief: as §1
Staphylococcus aureus = test: Antibacterial activity against Staphylococcus aureus MTCC 96 by broth dilution method; method in brief: as §2
Saccharomyces cerevisiae [5] = test: Antifungal activity against Saccharomyces cerevisiae MTCC 36 assessed as zone of inhibition at 100 ug by agar well diffusion method; conditions: read-out: IZ; method in brief: as §1
Candida albicans [6] = test: Antifungal activity against Candida albicans MTCC 227 assessed as zone of inhibition at 150 ug by agar well diffusion method; conditions: read-out: IZ; method in brief: as §1
Aspergillus niger [7] = test: Antifungal activity against Aspergillus niger MTCC 282 assessed as zone of inhibition at 150 ug by agar well diffusion method; conditions: read-out: IZ; method in brief: as §1
Saccharomyces cerevisiae [8] = test: Antifungal activity against Saccharomyces cerevisiae MTCC 36 assessed as zone of inhibition at 150 ug by agar well diffusion method; conditions: read-out: IZ; method in brief: as §1
Rhizopus arrhizus [9] = test: Antifungal activity against Rhizopus oryzae MTCC 262 assessed as zone of inhibition at 150 ug by agar well diffusion method; conditions: read-out: IZ; method in brief: as §1
Klebsiella pneumoniae = test: Antibacterial activity against Klebsiella pneumoniae MTCC 618 by broth dilution method; method in brief: as §2
Bacillus subtilis = test: Antibacterial activity against Bacillus subtilis MTCC 441 by broth dilution method; method in brief: as §2
[10] = test system: Staphylococcus epidermidis; test: Antibacterial activity against Staphylococcus epidermidis MTCC 2639 by broth dilution method; method in brief: as §2
Diutina rugosa [11] = test: Antifungal activity against Candida rugosa NCIM 3462 assessed as zone of inhibition at 100 ug by agar well diffusion method; conditions: read-out: IZ; method in brief: as §1

Row | Compound | MIC (Pseudomonas aeruginosa) | MIC (Escherichia coli) | MIC (Staphylococcus aureus) | MIC (Klebsiella pneumoniae) | MIC (Bacillus subtilis) | MIC [10] | zone of inhibition at 100 µg/disc (Aspergillus niger [1]) | zone of inhibition at 150 µg/disc (Diutina rugosa [2]) | zone of inhibition at 100 µg/disc (Rhizopus arrhizus [3]) | zone of inhibition at 100 µg/disc (Candida albicans [4]) | zone of inhibition at 100 µg/disc (Saccharomyces cerevisiae [5]) | zone of inhibition at 150 µg/disc (Candida albicans [6]) | zone of inhibition at 150 µg/disc (Aspergillus niger [7]) | zone of inhibition at 150 µg/disc (Saccharomyces cerevisiae [8]) | zone of inhibition at 150 µg/disc (Rhizopus arrhizus [9]) | zone of inhibition at 100 µg/disc (Diutina rugosa [11])
1 | CN[C@@H]1[C@H](O[C@H]2[C@H](O[C@H]3[C@H](O)[C@@H](O)[C@H](N=C(N)N)[C@@H](O)[C@@H]3N=C(N)N)O[C@@H](C)[C@]2(O)C=O)O[C@@H](CO)[C@H](O)[C@H]1O [STREPTOMYCIN] | 1.56 µg/mL (≈ 2.69 µM) | 6.25 µg/mL (≈ 10.7 µM) | 6.25 µg/mL (≈ 10.7 µM) | 3.12 µg/mL (≈ 5.37 µM) | 6.25 µg/mL (≈ 10.7 µM) | 3.12 µg/mL (≈ 5.37 µM) |  |  |  |  |  |  |  |  |  | 
2 | COc1ccc(C(c2oc(CO)cc(=O)c2O)c2c[nH]c3ccc(Cl)cc23)cc1 (stereo not given) | 4.68 µg/mL (≈ 11.4 µM) | 4.68 µg/mL (≈ 11.4 µM) | 2.34 µg/mL (≈ 5.68 µM) | 18.8 µg/mL (≈ 45.5 µM) | 150 µg/mL (≈ 364 µM) | 150 µg/mL (≈ 364 µM) | 14 mm | 0 mm | 0 mm | 11 mm | 16 mm | 16 mm | 20 mm | 21 mm | 0 mm | 0 mm
3 | C[C@@H]1[C@H](O)[C@@H](C)/C=C/C=C/C=C/C=C/C=C/C=C/C=C/[C@H](O[C@@H]2O[C@H](C)[C@@H](O)[C@H](N)[C@@H]2O)C[C@@H]2O[C@](O)(C[C@@H](O)C[C@@H](O)[C@H](O)CC[C@@H](O)C[C@@H](O)CC(=O)O[C@H]1C)C[C@H](O)[C@H]2C(=O)O [AMPHOTERICIN B] |  |  |  |  |  |  | 25 mm |  | 24 mm | 23.5 mm | 22 mm |  |  |  |  | 22 mm
4 | O=c1cc(CO)oc(C(c2ccccc2)c2c[nH]c3ccccc23)c1O (stereo not given) | 150 µg/mL (≈ 432 µM) | 150 µg/mL (≈ 432 µM) | 150 µg/mL (≈ 432 µM) | 75 µg/mL (≈ 216 µM) | 150 µg/mL (≈ 432 µM) | 150 µg/mL (≈ 432 µM) | 10 mm | 9 mm | 0 mm | 0 mm | 0 mm | 0 mm | 14 mm | 0 mm | 0 mm | 6 mm
5 | O=c1cc(CO)oc(C(c2cccc(Oc3ccccc3)c2)c2c[nH]c3ccccc23)c1O (stereo not given) | 75 µg/mL (≈ 171 µM) | 75 µg/mL (≈ 171 µM) | 37.5 µg/mL (≈ 85.3 µM) | 75 µg/mL (≈ 171 µM) | 150 µg/mL (≈ 341 µM) | 18.8 µg/mL (≈ 42.7 µM) | 11 mm | 18 mm | 7 mm | 14 mm | 14 mm | 19 mm | 16 mm | 19 mm | 10 mm | 13 mm
6 | COc1cc(C(c2oc(CO)cc(=O)c2O)c2c(C)[nH]c3ccccc23)ccc1O (stereo not given) | 150 µg/mL (≈ 368 µM) | 150 µg/mL (≈ 368 µM) | 150 µg/mL (≈ 368 µM) | 150 µg/mL (≈ 368 µM) | 150 µg/mL (≈ 368 µM) | 150 µg/mL (≈ 368 µM) | 0 mm | 0 mm | 0 mm | 0 mm | 0 mm | 0 mm | 0 mm | 0 mm | 0 mm | 0 mm
7 | Cc1[nH]c2ccccc2c1C(c1ccc2ccccc2c1)c1oc(CO)cc(=O)c1O (stereo not given) | 150 µg/mL (≈ 365 µM) | 150 µg/mL (≈ 365 µM) | 150 µg/mL (≈ 365 µM) | 150 µg/mL (≈ 365 µM) | 150 µg/mL (≈ 365 µM) | 150 µg/mL (≈ 365 µM) | 0 mm | 0 mm | 0 mm | 0 mm | 0 mm | 0 mm | 0 mm | 0 mm | 0 mm | 0 mm
8 | CC1(C)S[C@@H]2[C@H](NC(=O)Cc3ccccc3)C(=O)N2[C@H]1C(=O)O [PENICILLIN G] | 12.5 µg/mL (≈ 37.4 µM) | 12.5 µg/mL (≈ 37.4 µM) | 1.56 µg/mL (≈ 4.67 µM) | 6.25 µg/mL (≈ 18.7 µM) | 1.56 µg/mL (≈ 4.67 µM) | 3.12 µg/mL (≈ 9.35 µM) |  |  |  |  |  |  |  |  |  | 
9 | O=c1cc(CO)oc(C(c2ccccc2O)c2c(-c3ccccc3)[nH]c3ccccc23)c1O (stereo not given) | 18.8 µg/mL (≈ 42.7 µM) | 37.5 µg/mL (≈ 85.3 µM) | 4.68 µg/mL (≈ 10.6 µM) | 75 µg/mL (≈ 171 µM) | 150 µg/mL (≈ 341 µM) | 150 µg/mL (≈ 341 µM) | 0 mm | 0 mm | 0 mm | 10 mm | 12 mm | 14 mm | 0 mm | 16 mm | 0 mm | 0 mm
10 | Cc1[nH]c2ccccc2c1C(c1ccc(Cl)cc1)c1oc(CO)cc(=O)c1O (stereo not given) | 18.8 µg/mL (≈ 47.4 µM) | 18.8 µg/mL (≈ 47.4 µM) | 37.5 µg/mL (≈ 94.7 µM) | 75 µg/mL (≈ 189 µM) | 150 µg/mL (≈ 379 µM) | 18.8 µg/mL (≈ 47.4 µM) | 8 mm | 0 mm | 7 mm | 0 mm | 0 mm | 0 mm | 12 mm | 0 mm | 10 mm | 0 mm

The remaining compounds from weak to strong by MIC (Pseudomonas aeruginosa), led by results:

Row | MIC (Pseudomonas aeruginosa) | MIC (Escherichia coli) | MIC (Staphylococcus aureus) | MIC (Klebsiella pneumoniae) | MIC (Bacillus subtilis) | MIC [10] | Compound | zone of inhibition at 100 µg/disc (Aspergillus niger [1]) | zone of inhibition at 150 µg/disc (Diutina rugosa [2]) | zone of inhibition at 100 µg/disc (Rhizopus arrhizus [3]) | zone of inhibition at 100 µg/disc (Candida albicans [4]) | zone of inhibition at 100 µg/disc (Saccharomyces cerevisiae [5]) | zone of inhibition at 150 µg/disc (Candida albicans [6]) | zone of inhibition at 150 µg/disc (Aspergillus niger [7]) | zone of inhibition at 150 µg/disc (Saccharomyces cerevisiae [8]) | zone of inhibition at 150 µg/disc (Rhizopus arrhizus [9]) | zone of inhibition at 100 µg/disc (Diutina rugosa [11])
11 | 150 µg/mL (≈ 383 µM) | 150 µg/mL (≈ 383 µM) | 150 µg/mL (≈ 383 µM) | 150 µg/mL (≈ 383 µM) | 150 µg/mL (≈ 383 µM) | 150 µg/mL (≈ 383 µM) | COc1ccc(C(c2oc(CO)cc(=O)c2O)c2c(C)[nH]c3ccccc23)cc1 (stereo not given) | 0 mm | 0 mm | 0 mm | 0 mm | 0 mm | 0 mm | 0 mm | 0 mm | 0 mm | 0 mm
12 | 75 µg/mL (≈ 165 µM) | 75 µg/mL (≈ 165 µM) | 37.5 µg/mL (≈ 82.7 µM) | 150 µg/mL (≈ 331 µM) | 150 µg/mL (≈ 331 µM) | 150 µg/mL (≈ 331 µM) | COc1ccc(C(c2oc(CO)cc(=O)c2O)c2c(-c3ccccc3)[nH]c3ccccc23)cc1 (stereo not given) | 10 mm | 14 mm | 0 mm | 9 mm | 9 mm | 12 mm | 14 mm | 14 mm | 0 mm | 10 mm
13 | 75 µg/mL (≈ 199 µM) | 150 µg/mL (≈ 397 µM) | 37.5 µg/mL (≈ 99.4 µM) | 75 µg/mL (≈ 199 µM) | 150 µg/mL (≈ 397 µM) | 18.8 µg/mL (≈ 49.7 µM) | COc1ccc(C(c2oc(CO)cc(=O)c2O)c2c[nH]c3ccccc23)cc1 (stereo not given) | 0 mm | 9 mm | 0 mm | 0 mm | 0 mm | 0 mm | 0 mm | 0 mm | 0 mm | 6 mm
14 | 75 µg/mL (≈ 165 µM) | 75 µg/mL (≈ 165 µM) | 18.8 µg/mL (≈ 41.3 µM) | 75 µg/mL (≈ 165 µM) | 150 µg/mL (≈ 331 µM) | 150 µg/mL (≈ 331 µM) | Cc1[nH]c2ccccc2c1C(c1cccc(Oc2ccccc2)c1)c1oc(CO)cc(=O)c1O (stereo not given) | 9 mm | 16 mm | 0 mm | 9 mm | 10 mm | 14 mm | 14 mm | 14 mm | 0 mm | 11 mm
15 | 37.5 µg/mL (≈ 82.2 µM) | 37.5 µg/mL (≈ 82.2 µM) | 18.8 µg/mL (≈ 41.1 µM) | 75 µg/mL (≈ 164 µM) | 150 µg/mL (≈ 329 µM) | 18.8 µg/mL (≈ 41.1 µM) | COc1ccc(C(c2oc(CO)cc(=O)c2O)c2c[nH]c3ccc(Br)cc23)cc1 (stereo not given) | 12 mm | 19 mm | 0 mm | 13 mm | 10 mm | 18 mm | 18 mm | 16 mm | 0 mm | 13 mm
16 | 37.5 µg/mL (≈ 99.9 µM) | 9.38 µg/mL (≈ 25 µM) | 9.38 µg/mL (≈ 25 µM) | 75 µg/mL (≈ 200 µM) | 18.8 µg/mL (≈ 49.9 µM) | 18.8 µg/mL (≈ 49.9 µM) | CCC(c1oc(CO)cc(=O)c1O)c1c(-c2ccccc2)[nH]c2ccccc12 (stereo not given) | 0 mm | 0 mm | 0 mm | 0 mm | 14 mm | 0 mm | 0 mm | 20 mm | 0 mm | 0 mm
